What was measured:
Cavia porcellus [1] = species on record: Cavia porcellus; test: Tested in vitro for bronchodilatory activity by spontaneous tone inhibition in guinea pig tracheal strips; assay type: functional; details: Trachea
Cavia porcellus [2] = test: In vivo inhibitory effect on airway constriction induced by histamine 2-5 micro g/kg iv at 1 min after 10 mg/kg intravenous dose in anesthetized guinea pigs; assay type: functional
In short: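 Male Dunkin-Hartley guinea pigs, anesthetized with pentobarbital 35 mg/kg ip, cannulated at jugular vein and trachea, ventilated at 10 mL/kg and 60 strokes/min. Insufflation pressure recorded continuously by transducer. Histamine given iv every 10 min until the constriction was reproducible. Compound 10 mg/kg iv given 1 min before the next challenge. Result is mean % inhibition against control response, from ≥3 experiments.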

[3] = test system: Thromboxane-A synthase (Oryctolagus cuniculus); test: Tested for inhibition of thromboxane A2 (TXA2) production in rabbit by in vitro assay at 1 uM
[4] = target: T1, Thromboxane-A synthase (Rattus norvegicus) (UniProt P49430); test: Tested for inhibition of thromboxane A2 (TXA2) production in rat serum by ex vivo assay after peroral dose of 30 mg/kg; assay type: functional, organism-based; parameters: dose 30 mg/kg
T1 sequence (whole entry): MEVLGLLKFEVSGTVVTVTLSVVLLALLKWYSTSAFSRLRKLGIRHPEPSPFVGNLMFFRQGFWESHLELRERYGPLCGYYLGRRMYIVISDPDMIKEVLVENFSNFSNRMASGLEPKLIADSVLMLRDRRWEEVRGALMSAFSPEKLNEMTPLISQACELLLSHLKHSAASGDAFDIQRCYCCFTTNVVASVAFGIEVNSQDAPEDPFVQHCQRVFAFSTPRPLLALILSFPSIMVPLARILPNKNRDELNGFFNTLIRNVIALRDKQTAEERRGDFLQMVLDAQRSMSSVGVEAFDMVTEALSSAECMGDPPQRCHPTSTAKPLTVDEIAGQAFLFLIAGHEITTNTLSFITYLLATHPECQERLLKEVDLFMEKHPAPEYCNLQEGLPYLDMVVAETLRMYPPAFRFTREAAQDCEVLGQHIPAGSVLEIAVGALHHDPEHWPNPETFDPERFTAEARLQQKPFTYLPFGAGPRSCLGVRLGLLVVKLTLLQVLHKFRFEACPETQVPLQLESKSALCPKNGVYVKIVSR
In short: (§1)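 Male SD rats (240–260 g), fasted 20 h, dosed orally in 0.5% carboxymethylcellulose or given vehicle. After 1 h under ether, 2 mL cardiac blood was drawn and clotted 90 min at 37 °C. Serum was EtOH-deproteinized and stored at -20 °C. TXB₂ measured by radioimmunoassay. % inhibition calculated against each vehicle control group.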

[5] = Partition coefficient (logP); assay type: physicochemical; details: octanol/water
Rattus norvegicus = test: Tested for inhibition of TXA2 production in rat serum by ex vivo assay after peroral dose of 3 mg/kg; assay type: functional; details: route oral; in short: as §1

| IC50 (Cavia porcellus [1]) | inhibition [3] | inhibition [4] | logP [5] | SMILES | inhibition in vivo at 10 mg/kg (Cavia porcellus [2]) | inhibition in vivo at 3 mg/kg (Rattus norvegicus) |
| --- | --- | --- | --- | --- | --- | --- |
| 24 µM | 27% | 47% | 0.66 | O=c1c2ccccc2c(-c2ccncc2)nn1CCn1ccnc1 | 100% |  |
| 49 µM | 14% |  |  | O=C(O)c1ccccc1-c1nn(CCn2ccnc2)c(=O)c2ccccc12 | 94% |  |
| 12 µM | 14% | 21% | 2 | CC(C)Cc1nn(CCn2ccnc2)c(=O)c2ccccc12 |  |  |
| 13.2 µM | 62% |  |  | CCOC(=O)c1ccc(-c2nn(CCn3ccnc3)c(=O)c3ccccc23)s1 | 92% |  |
| 10 µM | 60% |  |  | CCOC(=O)c1ccc(-c2nn(CCn3ccnc3)c(=O)c3ccccc23)cc1 | 92% |  |
| 10.7 µM | 45% | -5% |  | O=c1c2ccccc2c(Cc2ccccc2)nn1CCn1ccnc1 | 98% |  |
| 6.61 µM | 53% | 0% |  | Cc1ccc(-c2nn(CCn3ccnc3)c(=O)c3ccccc23)s1 | 26% |  |
| 42.7 µM | 20% | 41% | 0.87 | O=c1c2ccccc2c(-c2ccccn2)nn1CCn1ccnc1 | 30% |  |
| 34.7 µM |  |  |  | O=C(O)c1ccc(-c2nn(CCn3ccnc3)c(=O)c3ccccc23)s1 | 5% |  |
| 64.6 µM | 24% |  |  | O=C(O)c1ccc(-c2nn(CCn3ccnc3)c(=O)c3ccccc23)cc1 | 21% |  |
| 8.13 µM | 63% |  |  | O=c1c2ccccc2c(-c2ccccc2)nn1CCCCCCCCn1ccnc1 |  |  |
| 4.47 µM | 83% | 67% | 2.7 | CSc1ccc(-c2nn(CCn3ccnc3)c(=O)c3ccccc23)cc1 | 73% |  |
| 17.4 µM | 65% |  |  | O=c1c2ccccc2c(-c2ccccc2)nn1CCCCn1ccnc1 |  |  |
| 7.59 µM | 29% | 35% |  | O=c1c2ccccc2c(Cc2cccs2)nn1CCn1ccnc1 | 100% |  |
| 11.2 µM | 40% |  |  | O=c1c2ccccc2c(-c2ccc(C(F)(F)F)cc2)nn1CCn1ccnc1 |  |  |
| 4.27 µM | 88% |  | 1.94 | COc1ccc(-c2nn(CCn3ccnc3)c(=O)c3ccccc23)s1 |  |  |
| 5.37 µM | 64% | 52% |  | CC(C)c1ccc(-c2nn(CCn3ccnc3)c(=O)c3ccccc23)cc1 | 68% |  |
| 3.55 µM | 22% | 47% | 1.99 | O=c1c2ccccc2c(-c2cccs2)nn1CCn1ccnc1 | 84% |  |
| 25.1 µM | 74% | 50% | 2.06 | COc1ccc(-c2nn(CCn3ccnc3)c(=O)c3ccccc23)cc1 | 0% |  |
| 23.4 µM | 69% |  |  | O=c1c2ccccc2c(-c2ccccc2)nn1CCCCCn1ccnc1 |  |  |
| 1.45 µM | 47% | 15% |  | O=c1c2ccccc2c(-c2ccc(Cl)s2)nn1CCn1ccnc1 | 96% |  |
| 11 µM | 57% |  |  | O=c1c2ccccc2c(-c2ccccc2)nn1CCCn1ccnc1 |  |  |
| 6.46 µM | 27% | 32% |  | COc1ccc(-c2nn(CCn3ccnc3)c(=O)c3ccccc23)cc1OC | 90% |  |

| IC50 (Cavia porcellus [1]) | inhibition [3] | inhibition [4] | logP [5] | SMILES | inhibition in vivo at 10 mg/kg (Cavia porcellus [2]) | inhibition in vivo at 3 mg/kg (Rattus norvegicus) |
| --- | --- | --- | --- | --- | --- | --- |
| 7.76 µM | 79% | 55% | 3.17 | CCc1ccc(-c2nn(CCn3ccnc3)c(=O)c3ccccc23)cc1 | 8% |  |
| 60.3 µM | 64% |  |  | CCOC(=O)c1ccccc1-c1nn(CCn2ccnc2)c(=O)c2ccccc12 | 60% |  |
| 0.676 µM | 32% | 28% | 3.19 | O=c1c2ccccc2c(C2CCCCC2)nn1CCn1ccnc1 | 71% |  |
| 5.89 µM | 38% |  | 2.63 | O=c1c2ccccc2c(C2CCCC2)nn1CCn1ccnc1 | 98% |  |
| 2.34 µM | 55% | 0% |  | CCOC(=O)c1cccc(-c2nn(CCn3ccnc3)c(=O)c3ccccc23)c1 | 90% |  |
| 2.04 µM | 63% | 40% |  | O=c1c2ccccc2c(-c2ccc(Cl)cc2)nn1CCn1ccnc1 | 71% |  |
| 42.7 µM | 27% |  | 1.52 | O=c1c2ccccc2c(-c2ccco2)nn1CCn1ccnc1 |  |  |
| 15.1 µM | 80% | 5% | 1.51 | CC(=O)c1ccc(-c2nn(CCn3ccnc3)c(=O)c3ccccc23)s1 | 94% |  |
| 5.13 µM | 76% | 0% |  | Cc1ccc(-c2nn(CCn3ccnc3)c(=O)c3ccccc23)cc1 | 94% |  |
| 5.62 µM | 54% | 68% |  | CCOc1ccc(-c2nn(CCn3ccnc3)c(=O)c3ccccc23)cc1 | 87% |  |
| 1.78 µM | 67% | 52% | 3.02 | CCc1ccc(-c2nn(CCn3ccnc3)c(=O)c3ccccc23)s1 | 96% |  |
| > 1000 µM |  |  |  | O=C(O)/C=C/c1ccc(Cn2ccnc2)cc1 [OZAGREL] | 0% |  |
| 15.8 µM | 33% | 46% |  | O=c1c2ccccc2c(-c2ccc(F)cc2)nn1CCn1ccnc1 | 100% |  |
| 9.77 µM | 79% |  |  | O=c1c2ccccc2c(-c2ccccc2)nn1CCCCCCn1ccnc1 |  |  |
| 5.62 µM | 49% | 40% |  | O=c1c2ccccc2c(Cc2ccc(Cl)cc2)nn1CCn1ccnc1 | 100% |  |
| 26.9 µM |  | 90% | 0.66 | O=c1c2ccccc2c(-c2cccnc2)nn1CCn1ccnc1 | 97% | 63% |
| 3.89 µM | 63% | 60% |  | COc1ccc(-c2nn(CCn3ccnc3)c(=O)c3ccccc23)cc1F | 54% |  |
| > 100 µM | 10% |  | 0.538 | Cc1nn(CCn2ccnc2)c(=O)c2ccccc12 |  |  |
| > 100 µM | 10% |  |  | O=C(O)c1cccc(-c2nn(CCn3ccnc3)c(=O)c3ccccc23)c1 | 33% |  |
| 18.6 µM | 68% | 46% |  | CCc1ccsc1-c1nn(CCn2ccnc2)c(=O)c2ccccc12 | 84% |  |
| 1.32 µM | 41% | 0% | 2.14 | O=c1c2ccccc2c(-c2ccccc2)nn1CCn1ccnc1 | 88% |  |
| 1 µM | 49% | 37% |  | O=c1c2ccccc2c(-c2cccc(C(F)(F)F)c2)nn1CCn1ccnc1 | 42% |  |

| SMILES | IC50 (Cavia porcellus [1]) | inhibition [3] | inhibition [4] | logP [5] | inhibition in vivo at 10 mg/kg (Cavia porcellus [2]) | inhibition in vivo at 3 mg/kg (Rattus norvegicus) |
| --- | --- | --- | --- | --- | --- | --- |
| Cn1c(=O)c2[nH]cnc2n(C)c1=O [AMINOPHYLLINE] | 46.8 µM |  | 0% |  | 86% |  |

Source: ChEMBL document CHEMBL1126556, “Novel antiasthmatic agents with dual activities of thromboxane A2 synthetase inhibition and bronchodilation. 1. 2-[2-(1-Imidazolyl)alkyl]-1(2H)-phthalazinones” (J Med Chem, 1993)
